Measured values as given in ChEMBL document CHEMBL1287801, “Discovery of NBI-77860/GSK561679, a potent corticotropin-releasing factor (CRF1) receptor antagonist with improved pharmacokinetic properties” (Bioorg Med Chem Lett, 2010).

Key:
[1] = target: T1, Corticotropin-releasing factor receptor 1 (Homo sapiens, UniProt P34998); assay: Antagonist activity at human recombinant CRF1 receptor; format: functional
T1 sequence (P34998 whole entry): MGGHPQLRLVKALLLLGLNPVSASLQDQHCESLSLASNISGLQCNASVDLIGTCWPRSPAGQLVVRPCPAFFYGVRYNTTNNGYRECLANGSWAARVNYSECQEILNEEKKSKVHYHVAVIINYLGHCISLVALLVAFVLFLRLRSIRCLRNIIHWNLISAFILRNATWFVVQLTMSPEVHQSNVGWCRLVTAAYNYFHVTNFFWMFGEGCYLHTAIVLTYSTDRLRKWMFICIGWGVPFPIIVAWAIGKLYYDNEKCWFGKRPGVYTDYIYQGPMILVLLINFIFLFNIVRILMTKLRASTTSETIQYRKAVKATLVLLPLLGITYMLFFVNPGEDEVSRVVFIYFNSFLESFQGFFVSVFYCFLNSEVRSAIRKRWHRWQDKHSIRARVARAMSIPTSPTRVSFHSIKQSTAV

[2] = Metabolic stability in human liver microsome assessed as maximum bioavailability; format: ADME; details: liver microsomes, read-out: Max Achievable Bioavailability
[3] = system: Rattus norvegicus; assay: AUC (0 to 24 hrs) in rat at 10 mg/kg, po; format: ADME, organism-based, Plasma; parameters: time < 24 hr, dose 10 mg/kg, route oral; details: in vivo
Outline: (§1)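 Rats were given a single oral dose of 10 mg/kg and followed for 24 h. Plasma exposure was expressed as AUC0–24 and oral bioavailability was determined. Brain and plasma levels were measured 1 h post-dose to give the brain/plasma ratio.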

[4] = Ratio of drug uptake in brain to plasma in rat at 10 mg/kg, po; format: ADME, organism-based; parameters: dose 10 mg/kg, route oral; details: brain and plasma, read-out: BPR; outline: as §1
[5] = Volume of distribution in rat at 5 mg/kg, iv after 72 hrs; format: ADME, organism-based; parameters: dose 5 mg/kg, route intravenous; details: in vivo
Outline: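 Rats received a single intravenous dose of 5 mg/kg in a 72 h pharmacokinetic study. Clearance and volume of distribution at steady state (Vdss) were derived.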

Row | Structure (SMILES) | Ki [1] [nM] | Fh [2] [%] | also measured
1 | COc1ccc(-c2c(C)nn3c(NCc4nc(C)no4)cc(C)nc23)c(C)c1 | 63.1 |  | 
2 | CCC(Nc1cc(C)nc2c(-c3ccc(OC)cc3C)c(C)nn12)c1nnc(C)o1 (stereo not given) | 100 | 64 | 
3 | COc1ccc(-c2c(C)nn3c(NC(C)Cc4nnc(C)o4)cc(C)nc23)c(C)c1 (stereo not given) | 251 |  | 
4 | COc1ccc(-c2c(C)nn3c(NC(C)Cc4noc(C)n4)cc(C)nc23)c(C)c1 (stereo not given) | 79.4 | 26 | 
5 | CCCN(CCC)c1cc(C)nc2c(-c3cnc(N(C)C)cc3C)c(C)nn12 |  | 17 | 
6 | CC[C@H](Nc1cc(C)nc2c(-c3ccc(OC)cc3C)c(C)nn12)c1nc(C)no1 [VERUCERFONT] |  |  | AUC [3]: 3130 ng·h/mL; Kp [4]: 1.6; Vd [5]: 7.5 L/kg

Now from value to molecule, other results behind:

Row | Ki [1] [nM] | Fh [2] [%] | Structure (SMILES) | also measured
7 | 5.01 | 17 | CCN(Cc1nc(C)no1)c1cc(C)nc2c(-c3ccc(OC)cc3C)c(C)nn12 | 
8 | 31.6 | 32 | COc1ccc(-c2c(C)nn3c(NC(C)Cc4nc(C)no4)cc(C)nc23)c(C)c1 (stereo not given) | 
9 | 50.1 |  | CCC(Nc1cc(C)nc2c(-c3ccc(OC)cc3OC)c(C)nn12)c1nc(C)no1 (stereo not given) | 
